According to ChEMBL document CHEMBL5614410, “Design, Synthesis, and Evaluation of p53Y220C Acetylation Targeting Chimeras (AceTACs)” (J Med Chem, 2024):
The source made the active and inactive calls. The rule behind the calls is not given here.

How the values were obtained:
[1] = test system: CREB-binding protein/Histone acetyltransferase p300/Cellular tumor antigen p53 (Homo sapiens), P04637+Q09472+Q92793 [Y220C]; experiment: AceTAC activity at FLAG-tagged p53Y220C mutant (unknown origin) expressed in human NCI-H1299 cells expressing p300/CBP assessed as increase in p53 acetylation at lysine 382 residue at 10 uM incubated for 24 hrs by western blot analysis relative to control; format: cell-based
In short: (§1)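 NCI-H1299 (p53Y220C) cells were treated at 0.1–10 μM (0.1, 0.3, 1, 3 or 10 μM) for 24 h. Lysates were Western blotted for p53 and p53K382ac, with vinculin as loading control. p53K382ac was normalised to total p53Y220C and quantified from two or three independent experiments.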

[2] = test system: CREB-binding protein/Histone acetyltransferase p300/Cellular tumor antigen p53 (Homo sapiens), P04637+Q09472+Q92793 [Y220C]; experiment: AceTAC activity at FLAG-tagged p53Y220C mutant (unknown origin ) expressed in human NCI-H1299 cells expressing p300/CBP assessed as increase in p53 acetylation at lysine 382 residue at 1 uM incubated for 24 hrs by western blot analysis; format: cell-based
In short: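 NCI-H1299 cells stably expressing p53Y220C, treated 24 h at 1 or 10 μM. Lysates were Western blotted for total p53 and p53 K382ac, with vinculin as loading control. Blots are representative of at least two independent experiments.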

NCI-H1299 [3] = experiment: Antiproliferative activity against human NCI-H1299 cells expressing p53Y220C mutant assessed as reduction in cell viability incubated for 3 days by WST-8 assay; format: functional; details: NCI-H1299, 72 h, time 3 day
In short: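 NCI-H1299 p53Y220C cells were exposed to compound over a concentration range for 72 h, in some runs after 72 h of control or p300 siRNA, before the viability read-out. Values are mean ± SD of three independent experiments.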

[4] = test system: Cellular tumor antigen p53 (Homo sapiens), P04637 [Y220C]; experiment: Stabilization of p53Y220C mutant (unknown origin) expressed in human NCI-H1299 cells assessed as increase in melting temperature incubated for 1 hr by CETSA analysis; format: cell-based
In short: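 CETSA: NCI-H1299 (p53Y220C) stable cells were treated with DMSO or 100 μM for 1 h, then heated from 32 to 50 °C. Soluble p53 was detected by Western blot. Results are representative of at least two independent experiments.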

[5] = test system: Cellular tumor antigen p53 (Homo sapiens), P04637 [Y220C]; experiment: Stabilization of FLAG-tagged p53Y220C mutant (unknown origin) expressed in human NCI-H1299 cells assessed as downregulation of E2F1 mRNA expression at 3 uM incubated for 24 hrs by RT-qPCR analysis; format: cell-based
In short: (§2)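 NCI-H1299 p53Y220C cells were treated with 3 μM or DMSO for 24 h, followed by RT-qPCR of p53 target genes. Each transcript was normalized to GAPDH, then expressed relative to the DMSO control. Values are mean ± SD from three independent experiments.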

[6] = test system: CREB-binding protein/Histone acetyltransferase p300/Cellular tumor antigen p53 (Homo sapiens), P04637+Q09472+Q92793 [Y220C]; experiment: Induction of interaction between FLAG-tagged p53Y220C mutant (unknown origin) and p300/CBP expressed in human NCI-H1299 cells assessed as ternary complex formation at 10 uM incubated for 24 hrs by co-immunoprecipitation analysis; format: cell-based
In short: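 NCI-H1299 p53-null and p53Y220C cells were treated with DMSO or compound at 10 μM for 24 h. p53-FLAG pull-down was followed by Western blotting for associated p300. Representative of two independent experiments.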

[7] = Cytotoxicity against human U2OS cells harboring wild type p53 assessed as inhibition of cell growth at 10 uM incubated for 72 hrs by WST-8 assay; format: toxicity, cell-based
In short: (§3)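 U2OS (WT p53) or normal prostate PNT2 cells were treated for 72 h at the indicated concentrations. Viability is mean ± SD of technical triplicates from two biological experiments.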

NCI-H1299 [8] = experiment: Antiproliferative activity against human NCI-H1299 cells expressing p53Y220C mutant and transfected with p300 siRNA assessed as reduction in cell viability at 0.47 to 15 uM incubated for 3 days by WST-8 assay; format: functional, cell-based; details: dose 0.47-15 µM, time 3.0 day
In short: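 NCI-H1299 p53Y220C cells were first transfected with p300 siRNA for 72 h, then exposed to compound across the concentration series for 72 h. Viability is mean ± SD from three independent experiments.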

[9] = test system: Cellular tumor antigen p53 (Homo sapiens), P04637 [Y220C]; experiment: Stabilization of FLAG-tagged p53Y220C mutant (unknown origin) expressed in human NCI-H1299 cells assessed as upregulation of GADD45A mRNA expression at 3 uM incubated for 24 hrs by RT-qPCR analysis; format: cell-based; in short: as §2
[10] = test system: Cellular tumor antigen p53 (Homo sapiens), P04637 [Y220C]; experiment: Induction of p53Y220C mutant acetylation in human NUGC-3 cells expressing p300/CBP assessed as increase in p53 acetylation at lysine 382 residue at 1 to 10 uM incubated for 24 hrs by western blot analysis; format: cell-based; details: dose 1-10 µM
In short: (§4)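 BxPC3 or NUGC-3 cells, which endogenously carry p53Y220C, were dosed at 1, 3 or 10 μM (or DMSO) for 24 h. Lysates were immunoblotted for p53 and p53 K382ac, with vinculin loading control. Blots are representative of two independent experiments.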

NCI-H1299 [11] = experiment: Antiproliferative activity against p53-null human NCI-H1299 cells assessed as reduction in cell viability at 0.47 to 15 uM incubated for 3 days by WST-8 assay; format: functional, cell-based; details: dose 0.47-15 µM, time 3.0 day
In short: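 p53-null NCI-H1299 cells were exposed to compound across the concentration series for 72 h before the viability read-out. Data are mean ± SD from three independent experiments.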

[12] = Cytotoxicity against human PNT2 cells assessed as inhibition of cell growth at 10 uM incubated for 72 hrs by WST-8 assay; format: toxicity, cell-based; in short: as §3
[13] = test system: Cellular tumor antigen p53 (Homo sapiens), P04637 [Y220C]; experiment: Induction of FLAG-tagged p53Y220C mutant acetylation (unknown origin) expressed in human NCI-H1299 cells assessed as increase in p53 acetylation at lysine 382 residue at 10 uM incubated for 24 hrs by western blot analysis relative to control; format: cell-based; in short: as §1
[14] = test system: Cellular tumor antigen p53 (Homo sapiens), P04637 [Y220C]; experiment: Stabilization of p53Y220C mutant (unknown origin) assessed as increase in melting temperature at 250 uM by […]
NUGC-3 = experiment: Antiproliferative activity against human NUGC-3 cells harboring p53Y220C mutant assessed as inhibition of cell growth incubated for 72 hrs by WST-8 assay; format: functional
In short: (§5)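 BxPC3 or NUGC-3 cells were treated with DMSO or compound over a concentration range for 72 h before the viability read-out. Values are mean ± SD of technical triplicates from three biological experiments.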

[15] = test system: Cellular tumor antigen p53 (Homo sapiens), P04637 [Y220C]; experiment: Induction of p53Y220C mutant acetylation in human BXPC-3 cells expressing p300/CBP assessed as increase in p53 acetylation at lysine 382 residue at 1 to 10 uM incubated for 24 hrs by western blot analysis; format: cell-based; details: dose 1-10 µM; in short: as §4
[16] = test system: Cellular tumor antigen p53 (Homo sapiens), P04637 [Y220C]; experiment: Stabilization of FLAG-tagged p53Y220C mutant (unknown origin) expressed in human NCI-H1299 cells assessed as upregulation of p21 mRNA expression at 3 uM incubated for 24 hrs by RT-qPCR analysis; format: cell-based; in short: as §2
BXPC-3 = experiment: Antiproliferative activity against human BXPC-3 cells harboring p53Y220C mutant assessed as inhibition of cell growth incubated for 72 hrs by WST-8 assay; format: functional; in short: as §5
PNT2 = experiment: Cytotoxicity against human PNT2 cells assessed as inhibition of cell growth incubated for 72 hrs by WST-8 assay; format: toxicity, cell-based; details: pnt2, 72 h; in short: as §3
U2OS = experiment: Cytotoxicity against human U2OS cells harboring wild type p53 assessed as inhibition of cell growth incubated for 72 hrs by WST-8 assay; format: toxicity, cell-based; in short: as §3
[17] = test system: Cellular tumor antigen p53 (Homo sapiens), P04637 [Y220C]; experiment: Stabilization of p53Y220C mutant (unknown origin) assessed as increase in melting temperature by […]

Question: With `CCn1c2ccc(CNCCOCCOCCOCCOCCOCCC(=O)NCCOc3ccc(CCc4nc5cc(-c6c(C)noc6C)ccc5n4CCN4CCOCC4)cc3F)cc2c2ccc(-c3cc(C)cs3)cc21` as the molecule, how does the Activity [1] read?
Answer: 184%

Question: What about the Activity [2] of the same molecule?
Answer: Active

Question: And the GI50 (NCI-H1299 [3])?
Answer: 5 µM

Question: Which ΔTm [4] does the source give for `C=C(C)C(=O)n1cc(C)c2c(-c3ccc4c(c3)CCN(C)C4)cncc21` here?
Answer: 8.3 °C

Question: Which results are given for `CCn1c2ccc(CNCCCCCCC(=O)NCCOc3ccc(CCc4nc5cc(-c6c(C)noc6C)ccc5n4CCN4CCOCC4)cc3F)cc2c2ccc(-c3cc(C)cs3)cc21`?
Answer: Activity [1]: 219%; Activity [2]: Active; GI50 (NCI-H1299 [3]): 4 µM

Question: Which Activity [1] does the source give for `CCn1c2ccc(CNCCCCCC(=O)NCCOc3ccc(CCc4nc5cc(-c6c(C)noc6C)ccc5n4CCN4CCOCC4)cc3F)cc2c2ccc(-c3cc(C)cs3)cc21` here?
Answer: 176%

Question: And the Activity [2]?
Answer: Active

Question: And the GI50 (NCI-H1299 [3])?
Answer: 4 µM

Question: With `CCn1c2ccc(CNCCC(=O)NCCOc3ccc(CCc4nc5cc(-c6c(C)noc6C)ccc5n4CCN4CCOCC4)cc3F)cc2c2ccc(-c3cc(C)cs3)cc21` as the molecule, how does the Activity [1] read?
Answer: 70%

Question: And the GI50 (NCI-H1299 [3])?
Answer: 13 µM

Question: For `CCn1c2ccc(CNC)cc2c2ccc(-c3cc(C)cs3)cc21`, which Activity [5] is on record?
Answer: inactive

Question: What about the Activity [6] of the same molecule?
Answer: inactive

Question: What about the inhibition at 72 h, 10 µM [7] of the same molecule?
Answer: 30%

Question: What about the Activity (NCI-H1299 [8]) of the same molecule?
Answer: Active

Question: What about the Activity [9] of the same molecule?
Answer: Active

Question: What about the Activity [10] of the same molecule?
Answer: inactive

Question: What about the Activity (NCI-H1299 [11]) of the same molecule?
Answer: inactive

Question: And the inhibition at 72 h, 10 µM [12]?
Answer: ~30%

Question: And the Activity [13]?
Answer: 26%

Question: What about the ΔTm [14] of the same molecule?
Answer: 3.7 °C

Question: And the GI50 (NUGC-3)?
Answer: 10.1 µM

Question: And the Activity [15]?
Answer: inactive

Question: What about the Activity [16] of the same molecule?
Answer: Active

Question: What about the GI50 (BXPC-3) of the same molecule?
Answer: 14 µM

Question: And the GI50 (NCI-H1299 [3])?
Answer: 16 µM

Question: And the GI50 (PNT2)?
Answer: > 10 µM

Question: And the GI50 (U2OS)?
Answer: > 10 µM

Question: For `CCn1c2ccc(CNCCCCC(=O)NCCOc3ccc(CCc4nc5cc(-c6c(C)noc6C)ccc5n4CCN4CCOCC4)cc3F)cc2c2ccc(-c3cc(C)cs3)cc21`, which Activity [1] is on record?
Answer: 202%

Question: And the Activity [2]?
Answer: Active

Question: What about the GI50 (NCI-H1299 [3]) of the same molecule?
Answer: 4 µM

Question: With `CCn1c2ccccc2c2cc(CNC)ccc21` as the molecule, how does the ΔTm [17] read?
Answer: 1 °C

Question: For `CCn1c2ccc(CNCCOCCOCCC(=O)NCCOc3ccc(CCc4nc5cc(-c6c(C)noc6C)ccc5n4CCN4CCOCC4)cc3F)cc2c2ccc(-c3cc(C)cs3)cc21`, which Activity [1] is on record?
Answer: 205%

Question: What about the Activity [2] of the same molecule?
Answer: Active

Question: What about the GI50 (NCI-H1299 [3]) of the same molecule?
Answer: 4 µM
